Converted amounts (≈) assume the structure as drawn.
Assays:
[1] = test system: Plasmodium falciparum; experiment: In vitro inhibitory activity against Plasmodium falciparum (sierra leone clone); assay type: functional, organism-based
[2] = test system: Plasmodium falciparum; experiment: Inhibitory concentration against Plasmodium falciparum D6 (Sierra Leone); assay type: functional, organism-based
Method in brief: (§1)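 Micromanipulation-derived P. falciparum clones were tested by semiautomated microdilution at 0.5% parasitemia and 1.5% hematocrit. Drugs were dissolved in DMSO and diluted in medium with 10% plasma, giving serial dilutions over a 64-fold range. Plates were held at 37 °C under 5% O2/5% CO2/90% N2 for 24 h, then pulsed with tritiated hypoxanthine for 18–20 h. Uptake was counted by scintillation, and IC50 was obtained by nonlinear regression.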

[3] = test system: Plasmodium berghei; experiment: Blood schizonticidal activity against Plasmodium berghei 1100; assay type: functional
Method in brief: (§2)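 Mice infected with parasitised donor blood of drug-sensitive or drug-resistant lines were given a single subcutaneous dose daily on 4 consecutive days, starting 3 h post-infection, across a dose range. Compounds were dissolved in water or sonicated into 0.1% Tween 80. Parasitaemia was read from thin blood films 1 day after treatment ended and compared with sham-treated controls. ED50/ED90 came from log dose/probit plots, with a resistance index at the ED90 level.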

[4] = test system: Plasmodium berghei; experiment: Blood schizonticidal activity against Plasmodium berghei ART; assay type: functional; method in brief: as §2
[5] = test system: Plasmodium berghei; experiment: Blood schizonticidal activity against Plasmodium berghei B; assay type: functional; method in brief: as §2
[6] = test system: Plasmodium berghei; experiment: Blood schizonticidal activity against Plasmodium berghei MEN; assay type: functional; method in brief: as §2
[7] = test system: Plasmodium berghei; experiment: Blood schizonticidal activity against Plasmodium berghei N; assay type: functional; method in brief: as §2
[8] = test system: Plasmodium berghei; experiment: Blood schizonticidal activity against Plasmodium berghei N/HAL; assay type: functional; method in brief: as §2
[9] = test system: Plasmodium berghei; experiment: Blood schizonticidal activity against Plasmodium berghei NPN; assay type: functional; method in brief: as §2
[10] = test system: Plasmodium berghei; experiment: Blood schizonticidal activity against Plasmodium berghei NS; assay type: functional; method in brief: as §2
[11] = test system: Plasmodium berghei; experiment: Blood schizonticidal activity against Plasmodium berghei ORA; assay type: functional; method in brief: as §2
[12] = test system: Plasmodium berghei; experiment: Blood schizonticidal activity against Plasmodium berghei P; assay type: functional; method in brief: as §2
[13] = test system: Plasmodium berghei; experiment: Blood schizonticidal activity against Plasmodium berghei PYR; assay type: functional; method in brief: as §2
[14] = test system: Plasmodium berghei; experiment: Blood schizonticidal activity against Plasmodium berghei QS; assay type: functional; method in brief: as §2
[15] = test system: Plasmodium falciparum; experiment: Inhibitory concentration against Plasmodium falciparum W2 Indochina; assay type: functional, organism-based; method in brief: as §1
[16] = test system: Plasmodium berghei; experiment: Blood schizonticidal activity against Plasmodium berghei N/1100; assay type: functional; method in brief: as §2
[17] = test system: Plasmodium berghei; experiment: Blood schizonticidal activity against Plasmodium berghei RC; assay type: functional; method in brief: as §2

Compound	IC50 [1]	IC50 [2]	ED90 [3]	ED90 [4]	I 90 [4]	ED90 [5]	I 90 [5]	ED90 [6]	I 90 [6]	ED90 [7]	I 90 [7]	ED90 [8]	I 90 [8]	ED90 [9]	I 90 [9]	ED90 [10]	I 90 [10]	ED90 [11]	I 90 [11]	IC50 [15]	also measured
C[C@H]1[C@@H](O)O[C@@H]2OC3(C)CC[C@H]4[C@H](C)CC[C@@H]1[C@@]24O3 (single isomer, unassigned)	136 ng/mL (≈ 0.505 µM)	506 nM	–	–	–	–	–	–	–	–	–	–	–	–	–	–	–	–	–	–	–
CCO[C@@H]1O[C@@H]2OC3(C)CC[C@H]4[C@H](C)CC[C@@H]([C@H]1C)[C@@]24OO3 (single isomer, unassigned) [ALPHA-ARTEETHER]	–	4.18 nM	4.1	29	22.3	2.9	2.4	1.7	1.4	1.3	1	9.5	7.3	3.5	2.9	1.5	1.3	0.8	0.7	3.07 nM	ED90 [12]: 2.5; I 90 [12]: 2.1; ED90 [13]: 1.3; I 90 [13]: 1.1; ED90 [14]: 13.8; I 90 [14]: 10.6; I 90 [16]: 3.4; ED90 [17]: 16.5; I 90 [17]: 13.8
C[C@H]1[C@H](OC(=O)CCC(=O)O)O[C@@H]2O[C@@]3(C)CC[C@H]4[C@H](C)CC[C@@H]1[C@@]24OO3 [SODIUM ARESUNATE]	–	2.18 nM	–	–	–	–	–	–	–	–	–	–	–	–	–	–	–	–	–	1.66 nM	–
OC(c1cc(C(F)(F)F)nc2c(C(F)(F)F)cccc12)C1CCCCN1 (stereo not given) [MEFLOQUINE]	–	33.4 nM	–	–	–	–	–	–	–	–	–	–	–	–	–	–	–	–	–	5.75 nM	–
C[C@@H]1CC[C@H]2[C@@H](C)C(=O)O[C@@H]3O[C@@]4(C)CC[C@@H]1[C@]32OO4 [ARTEMISININ]	2.97 ng/mL (≈ 0.0105 µM)	10.5 nM	17	49	21.3	8.2	2	6.2	1.5	2.3	1	31	13.5	90	21.4	10	2.4	7.5	1.8	6.41 nM	ED90 [12]: 12; I 90 [12]: 2.9; ED90 [13]: 4.8; I 90 [13]: 1.1; ED90 [14]: 24; I 90 [14]: 10.4; I 90 [16]: 4; ED90 [17]: 630; I 90 [17]: 150
CCO[C@H]1O[C@@H]2O[C@@]3(C)CC[C@H]4[C@H](C)CC[C@@H]([C@H]1C)[C@@]24OO3 [ARTEMOTIL]	1.27 ng/mL (≈ 0.00407 µM)	4.07 nM	4.2	2.3	4.6	0.9	0.8	2.2	2	0.5	1	2.1	4.2	2.5	2.3	2.2	2	0.8	0.7	2.94 nM	ED90 [12]: 0.8; I 90 [12]: 0.7; ED90 [13]: 0.8; I 90 [13]: 0.7; ED90 [14]: 1.4; I 90 [14]: 2.8; I 90 [16]: 3.8; ED90 [17]: 8.2; I 90 [17]: 7.5
C[C@H]1[C@@H](O)O[C@@H]2O[C@@]3(C)CC[C@H]4[C@H](C)CC[C@@H]1[C@@]24OO3 [ARTENIMOL]	0.52 ng/mL (≈ 0.00183 µM)	1.83 nM	–	–	–	–	–	–	–	–	–	–	–	–	–	–	–	–	–	1.79 nM	–
CO[C@H]1O[C@@H]2O[C@@]3(C)CC[C@H]4[C@H](C)CC[C@@H]([C@H]1C)[C@@]24OO3 [ARTEMETHER]	–	4.49 nM	–	–	–	–	–	–	–	–	–	–	–	–	–	–	–	–	–	3.34 nM	–
CCO[C@H]1O[C@@H]2OC3(C)CC[C@H]4[C@H](C)CC[C@@H]([C@H]1C)[C@@]24O3 (single isomer, unassigned)	172 ng/mL (≈ 0.579 µM)	580 nM	–	–	–	–	–	–	–	–	–	–	–	–	–	–	–	–	–	–	–
C[C@@H]1CC[C@H]2[C@@H](C)C(=O)O[C@@H]3O[C@@]4(C)CC[C@@H]1[C@]32O4 [DEOXYARTEMISININ]	–	2860 nM	–	–	–	–	–	–	–	–	–	–	–	–	–	–	–	–	–	–	–

Source: ChEMBL document CHEMBL1124063, “Arteether, a new antimalarial drug: synthesis and antimalarial properties” (J Med Chem, 1988)
